Consider 37 compounds from ChEMBL document CHEMBL3286193, “Discovery of a series of 2,5-diaminopyrimidine covalent irreversible inhibitors of Bruton's tyrosine kinase with in vivo antitumor activity” (J Med Chem, 2014).

pIC50: −log10 of the molar value. Calls of active or inactive are those of the source. The calls are words filed in the database; no cut-off is given here.

Series [1] deals with T1, Tyrosine-protein kinase BTK (Homo sapiens, UniProt Q06187). Nature of the series: Inhibition of Btk (unknown origin) after 1 hr by HTRF assay. In outline:
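Recombinant kinases tested by HTRF KinEase protocol. Enzyme preincubated with inhibitor for a fixed 10 min. IC50 values are means of duplicates.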

A short description of series [2]: Plasma concentration in CB17 SCID mouse xenografted with human DOHH2 cells at 10 mg/kg, iv qd administered for 14 days measured at 2 hrs post last dose. In kind it is ADME, organism-based, DOHH-2. Further details: dose 10 mg/kg, route intravenous. In short, it runs like this: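 Female CB17/SCID mice were given 5 × 10⁶ DoHH2 cells subcutaneously. When tumours averaged ~167 mm³, mice were randomised into four groups (n = 6/group). Dosing was by tail-vein injection once daily for 14 consecutive days. Plasma compound levels were determined at 2 and 24 h after the final dose.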
A general note: In xenograft studies the graft and the host belong to different species.

Series [3] addresses Epidermal growth factor receptor (Homo sapiens, UniProt P00533). The note with it: 5 nM.
The nature of series [4]: Cytotoxicity against human DOHH2 cells assessed as growth inhibition after 72 hrs by CellTiter-Glo luminescent cell viability assay. In kind it is functional, DOHH-2. In outline:
(§1)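 Lymphoma cells seeded at 5000 cells/well, incubated 24 h, then exposed to compounds for 72 h. Viability read by CellTiter-Glo luminescence. GI50 from dose−response curves, mean of two or three independent experiments in triplicate.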
Background: ATP-based viability assays read luminescence as a measure of living cells.

For another series, the system named is Mus musculus. Description: Toxicity in CB17 SCID mouse xenografted with human DOHH2 cells assessed as body weight fluctuations at 10 mg/kg, iv qd administered for 14 days measured over 14 days of compound treatment. It is filed as organism-based, DOHH-2. On the set-up: dose 10 mg/kg, route intravenous. The note with it: in vivo, 336 h. In short, it runs like this: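 Female CB17/SCID mice carried subcutaneous DoHH2 xenografts (5 × 10⁶ cells injected), randomised at ~167 mm³ mean tumour volume into four groups (n = 6/group). Compound was given intravenously via the tail vein once daily for 14 consecutive days. Body weights were tracked over time throughout the study.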

Series [5] is described as follows: Cytotoxicity against human SU-DHL6 cells assessed as growth inhibition after 72 hrs by CellTiter-Glo luminescent cell viability assay. It is filed as functional, SU-DHL-6. In outline: as §1
Series [6] in a line: Cytotoxicity against human Pfeiffer cells assessed as growth inhibition after 72 hrs by CellTiter-Glo luminescent cell viability assay. In kind it is functional. In outline:
as §1

The target in series [7] is T1, Tyrosine-protein kinase BTK. Nature of the series: Irreversible inhibition of Btk phosphorylation at Tyr551 in human Ramos cells at 1 uM incubated for 1 hr followed by compound washout with fresh media measured after 2 hrs by Western blot analysis. In kind it is cell-based. In short, it runs like this: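 Ramos cells (5 × 10⁵) seeded overnight, treated with compound 1 h, then washed out with fresh media for 2 h. Cells stimulated with goat anti-human IgM for 3−5 min, lysed by boiling in SDS buffer, and Btk Tyr551 phosphorylation assessed by Western blot.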

T1 sequence (Q06187 whole entry): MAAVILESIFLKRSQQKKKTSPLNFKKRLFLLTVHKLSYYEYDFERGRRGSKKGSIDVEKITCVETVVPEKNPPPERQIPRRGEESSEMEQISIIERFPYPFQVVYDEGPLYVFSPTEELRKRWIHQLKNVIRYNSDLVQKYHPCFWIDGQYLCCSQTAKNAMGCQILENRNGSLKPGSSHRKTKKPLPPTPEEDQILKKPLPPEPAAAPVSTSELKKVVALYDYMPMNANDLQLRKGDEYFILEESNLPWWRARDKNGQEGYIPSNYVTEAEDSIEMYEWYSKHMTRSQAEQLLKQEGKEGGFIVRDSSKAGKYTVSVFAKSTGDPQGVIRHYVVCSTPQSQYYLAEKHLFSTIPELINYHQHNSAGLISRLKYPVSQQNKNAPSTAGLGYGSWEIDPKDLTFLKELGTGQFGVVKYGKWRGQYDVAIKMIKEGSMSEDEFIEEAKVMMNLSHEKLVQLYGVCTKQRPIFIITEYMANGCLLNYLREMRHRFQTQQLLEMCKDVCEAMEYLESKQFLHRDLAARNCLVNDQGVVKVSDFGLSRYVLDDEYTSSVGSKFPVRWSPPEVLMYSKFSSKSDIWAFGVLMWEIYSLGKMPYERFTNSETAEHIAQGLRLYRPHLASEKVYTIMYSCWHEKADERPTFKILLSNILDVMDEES
Sequence of Epidermal growth factor receptor (P00533 whole entry): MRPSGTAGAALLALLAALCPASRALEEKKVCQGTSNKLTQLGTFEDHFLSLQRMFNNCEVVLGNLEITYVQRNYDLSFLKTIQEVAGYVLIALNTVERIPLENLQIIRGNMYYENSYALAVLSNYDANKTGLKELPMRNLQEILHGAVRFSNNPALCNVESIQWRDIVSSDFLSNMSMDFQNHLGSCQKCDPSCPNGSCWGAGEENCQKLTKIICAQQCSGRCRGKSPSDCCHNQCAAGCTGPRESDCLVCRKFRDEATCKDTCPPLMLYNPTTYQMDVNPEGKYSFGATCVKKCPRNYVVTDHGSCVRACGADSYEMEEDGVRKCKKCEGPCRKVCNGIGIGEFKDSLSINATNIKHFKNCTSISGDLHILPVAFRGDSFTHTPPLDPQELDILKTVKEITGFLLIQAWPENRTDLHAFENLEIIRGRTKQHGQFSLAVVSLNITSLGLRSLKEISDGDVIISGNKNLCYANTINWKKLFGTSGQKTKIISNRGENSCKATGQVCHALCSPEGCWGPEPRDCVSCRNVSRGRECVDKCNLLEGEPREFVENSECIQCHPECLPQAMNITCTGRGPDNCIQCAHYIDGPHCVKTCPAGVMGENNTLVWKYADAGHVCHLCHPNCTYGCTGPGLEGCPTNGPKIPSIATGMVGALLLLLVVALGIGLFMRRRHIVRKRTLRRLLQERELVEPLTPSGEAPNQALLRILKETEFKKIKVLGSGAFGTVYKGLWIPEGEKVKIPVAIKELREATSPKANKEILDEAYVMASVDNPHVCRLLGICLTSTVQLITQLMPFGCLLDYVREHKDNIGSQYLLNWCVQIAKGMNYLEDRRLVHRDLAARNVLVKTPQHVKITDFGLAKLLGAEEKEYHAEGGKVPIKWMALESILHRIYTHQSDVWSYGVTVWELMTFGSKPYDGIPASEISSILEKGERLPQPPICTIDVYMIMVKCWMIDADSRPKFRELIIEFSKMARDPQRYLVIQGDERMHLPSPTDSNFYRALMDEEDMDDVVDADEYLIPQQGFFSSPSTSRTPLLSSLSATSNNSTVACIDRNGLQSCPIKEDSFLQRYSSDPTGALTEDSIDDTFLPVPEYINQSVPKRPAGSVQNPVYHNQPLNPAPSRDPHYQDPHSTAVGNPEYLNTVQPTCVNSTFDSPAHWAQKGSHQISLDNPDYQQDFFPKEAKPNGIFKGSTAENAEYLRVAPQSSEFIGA

The term pIC50 denotes the IC50 on a negative log10 scale, so that one unit is a factor of ten. Low readings indicate a large IC50, high ones a small IC50. Consider `C=CC(=O)N(C(=O)C=C)c1cccc(Nc2ncc(NC(=O)c3cc(NC(=O)c4cccc(C(F)(F)F)c4)ccc3C)cn2)c1`, for which the negative-log IC50 (pIC50) in series [1] was 6.68.
On the same count and under the same terms, as for `Cc1ccc(NC(=O)c2cccc(Cl)c2)cc1C(=O)Nc1cnc(Nc2cccc(N)c2)nc1`, the figure is 7.70; as for `Cc1ccc(NC(=O)c2cccc(C(F)(F)F)c2)cc1C(=O)Nc1cnc(Nc2ccc(N)cc2)nc1`, 8.10; as for `Cc1ccc(NC(=O)/C=C/c2ccccc2)cc1C(=O)Nc1cnc(Nc2cccc(N)c2)nc1`, 7.62.
Still for that read-out and setting: as for `Cc1ccc(NC(=O)c2cccc(C(F)(F)F)c2)cc1C(=O)Nc1cnc(Nc2cccc(NC(=O)/C=C/CN(C)C)c2)nc1`, the figure is 7.82.
Still for that read-out and setting: as for `COc1cccc(Nc2ncc(NC(=O)c3cc(NC(=O)c4cccc(C(F)(F)F)c4)ccc3C)cn2)c1`, the figure is 7.28.
The compound `CCC(=O)Nc1ccc(C)c(C(=O)Nc2cnc(Nc3cccc(N)c3)nc2)c1` had a pIC50 in series [1] of 5.07.
Still for that read-out and setting: as for `CCNc1ncc(NC(=O)c2cc(NC(=O)c3cccc(C(F)(F)F)c3)ccc2C)cn1`, the figure is 5.96; as for `Cc1ccc(NC(=O)c2cccc(C(F)(F)F)c2)cc1C(=O)Nc1cnc(Nc2cccc(NC(=O)Cn3sc4ccccc4c3=O)c2)nc1`, 7.74.
On the same count and under the same terms, as for `Nc1cccc(Nc2ncc(NC(=O)c3cccc(NC(=O)c4cccc(C(F)(F)F)c4)c3)cn2)c1`, the figure is 6.63.
Same read-out and setting: as for `Cc1ccc(NC(=O)c2cccc(C(F)(F)F)c2)cc1C(=O)Nc1cnc(N)nc1`, the figure is 5.47.
Compound `Nc1cccc(Nc2ncc(NC(=O)c3cccc(C(=O)Nc4cccc(C(F)(F)F)c4)c3)cn2)c1` gave a negative-log IC50 (pIC50) in series [1] of 7.35.
Still for that read-out and setting: as for `Cc1ccc(NC(=O)c2cccc(C(F)(F)F)c2)cc1C(=O)Nc1cnc(Nc2cccc(C(F)(F)F)c2)nc1`, the figure is 6.52.
The same measure, in the same setting: as for `CCC(=O)N(C(=O)CC)c1cccc(Nc2ncc(NC(=O)c3cc(NC(=O)c4cccc(C(F)(F)F)c4)ccc3C)cn2)c1`, the figure is 5.85; as for `Cc1ccc(NC(=O)c2cccc(C(F)(F)F)c2)cc1C(=O)Nc1cnc(NC2CC2)nc1`, 5.67; as for `C=CC(=O)Nc1cccc(Nc2ncc(NC(=O)c3cc(NC(=O)c4ccc(Cl)c(C(F)(F)F)c4)ccc3C)cn2)c1`, 7.96.
On the same count and under the same terms, as for `Cc1ccc(NC(=O)c2cccc(N(C)C)c2)cc1C(=O)Nc1cnc(Nc2cccc(N)c2)nc1`, the figure is 7.33.
As a reminder, the GI50 is the concentration that inhibits growth by half. As to `C=CC(=O)N1CCC[C@@H](n2nc(-c3ccc(Oc4ccccc4)cc3)c3c(N)ncnc32)C1` [IBRUTINIB], the concentration at 2 h in series [2] was 479 ng/mL. The inhibition result in series [3] is “Active”. The GI50 was 410 nM in series [4], 580 nM in series [5] and 2 nM in series [6]. In the series on Mus musculus, the Activity result is reported as “Non-toxic”.
`Cc1ccc(NC(=O)Nc2cccc(C(F)(F)F)c2)cc1C(=O)Nc1cnc(Nc2cccc(N)c2)nc1` gave a pIC50 in series [1] of 7.20.
The same measure, in the same setting: as for `Nc1cccc(Nc2ncc(NC(=O)c3cc(NC(=O)c4cccc(C(F)(F)F)c4)ccc3Cl)cn2)c1`, the figure is 7.96; as for `C=CS(=O)(=O)Nc1cccc(Nc2ncc(NC(=O)c3cc(NC(=O)c4cccc(C(F)(F)F)c4)ccc3C)cn2)c1`, 7.80; as for `Cc1ccc(NC(=O)c2cccc(C(F)(F)F)c2)cc1C(=O)Nc1cnc(Nc2cccc(NC(=O)CCl)c2)nc1`, 7.82.
The same measure, in the same setting: as for `Cc1ccc(NC(=O)C2CC2)cc1C(=O)Nc1cnc(Nc2cccc(N)c2)nc1`, the figure is 5.31.
Consider `Cc1ccc(NC(=O)c2ccc(C(F)(F)F)cc2)cc1C(=O)Nc1cnc(Nc2cccc(N)c2)nc1`, for which, in series [1], the negative-log IC50 (pIC50) is 7.60.
The same measure, in the same setting: as for `Nc1cccc(Nc2ncc(NC(=O)c3cc(NC(=O)c4cccc(C(F)(F)F)c4)ccc3F)cn2)c1`, the figure is 7.33; as for `Cc1ccc(NC(=O)c2ccc(Cl)c(C(F)(F)F)c2)cc1C(=O)Nc1cnc(Nc2cccc(N)c2)nc1`, 8.05.
On to `C/C=C/C(=O)Nc1cccc(Nc2ncc(NC(=O)c3cc(NC(=O)c4cccc(C(F)(F)F)c4)ccc3C)cn2)c1`, for which the negative-log IC50 (pIC50) in series [1] was 7.44.
On the same count and under the same terms, as for `Cc1ccc(NC(=O)c2cc(Cl)cc(C(F)(F)F)c2)cc1C(=O)Nc1cnc(Nc2cccc(N)c2)nc1`, the figure is 7.74.
Compound `Cc1ccc(NC(=O)c2cccc(C(F)(F)F)c2)cc1C(=O)Nc1cnc(Nc2ccccc2)nc1` gave a negative logarithm of the IC50 (pIC50) in series [1] of 6.88.
The same measure, in the same setting: as for `C=CC(=O)Nc1cccc(Nc2ncc(NC(=O)c3cc(NC(=O)c4cccc(F)c4)ccc3C)cn2)c1`, the figure is 7.32.
`CCC(=O)Nc1cccc(Nc2ncc(NC(=O)c3cc(NC(=O)c4cccc(C(F)(F)F)c4)ccc3C)cn2)c1`: in series [7], the inhibition entry was “inactive”. In series [1], this compound showed a pIC50 of 7.82.
In the case of `Cc1ccc(NC(=O)c2cccc(C(F)(F)F)c2)cc1C(=O)Nc1cnc(Nc2cccc(NC(=O)CCN(C)C)c2)nc1`, the pIC50 in series [1] was 7.85.
The compound `Cc1ccc(NC(=O)c2cccc(F)c2)cc1C(=O)Nc1cnc(Nc2cccc(N)c2)nc1` showed a negative logarithm of the IC50 (pIC50) in series [1] of 6.78.
On the same count and under the same terms, as for `C=CC(=O)Nc1cccc(Nc2ncc(NC(=O)c3cc(NC(=O)c4ccc5ccccc5c4)ccc3C)cn2)c1`, the figure is 7.66; as for `Cc1ccc(NC(=O)c2cccc(C(F)(F)F)c2)cc1C(=O)Nc1cnc(Nc2cccc(N)c2)nc1`, 7.85; as for `Cc1ccc(NC(=O)c2cccc(C(F)(F)F)c2)cc1C(=O)Nc1cnc(Nc2cccc(F)c2)nc1`, 7.28.
On the same count and under the same terms, as for `Cc1ccc(NC(=O)c2ccc3ccccc3c2)cc1C(=O)Nc1cnc(Nc2cccc(N)c2)nc1`, the figure is 7.41.
